Results as given in ChEMBL document CHEMBL2086366, “Chemical optimization of new ligands of the low-density lipoprotein receptor as potential vectors for central nervous system targeting” (J Med Chem, 2012).
Where a SMILES comes first, the peptide text is derived from it. Bridges are numbered along the chain shown (N, C = ends).

System: not listed separately
Assay: Half life in Swiss mouse plasma
Format: ADME, cell-free
Conditions: not given; call rule not given here
Method in brief: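 Peptide in 0.9% NaCl was spiked into freshly collected Swiss mouse blood at 2 μM nominal (n = 3) and kept at 37 °C for 0, 0.5, 1, 2, 5 and 8 h. Plasma was separated, acidified with formic acid, and protein precipitated with acetonitrile. Analysis was by LC-MS/MS (positive ESI), LLOQ 25-50 nM.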

Row | half-life [h] | Compound
1 | 1.8 | CSCC[C@@H]1NC(=O)[C@H](NC(C)=O)CSSC[C@@H](C(N)=O)NC(=O)CNC(=O)[C@H](CCCNC(=N)N)NC(=O)[C@H](CC(C)C)NC(=O)[C@H](CCCNC(=N)N)NC(=O)[C@@H]2CSCN2C1=O
2 | 1.7 | CSCC[C@@H]1NC(=O)[C@H](NC(C)=O)C(C)(C)SSC[C@@H](C(N)=O)NC(=O)CNC(=O)[C@H](CCCNC(=N)N)NC(=O)[C@H](CC(C)C)NC(=O)[C@H](CCCNC(=N)N)NC(=O)[C@@H]2CCCCN2C1=O
3 | 2.26 | CSCC[C@@H]1NC(=O)[C@H](NC(C)=O)CSSC[C@@H](C(N)=O)NC(=O)CN(C)C(=O)[C@H](CCCNC(=N)N)NC(=O)[C@H](CC(C)C)NC(=O)[C@H](CCCNC(=N)N)NC(=O)[C@@H]2CSCN2C1=O
4 | 1.47 | CSCC[C@@H]1NC(=O)[C@@H](NC(C)=O)CSSC[C@@H](C(N)=O)NC(=O)CNC(=O)[C@H](CCCNC(=N)N)NC(=O)[C@H](CC(C)C)NC(=O)[C@H](CCCNC(=N)N)NC(=O)[C@@H]2CCCN2C1=O

Further lines, the compound ahead of its results:

Row | Compound | half-life [h]
5 | CSCC[C@@H]1NC(=O)[C@H](NC(C)=O)CSSC[C@@H](C(N)=O)NC(=O)CNC(=O)[C@H](CCCNC(=N)N)NC(=O)[C@H](CC(C)C)NC(=O)[C@H](CCCNC(=N)N)NC(=O)[C@@H]2CCCN2C1=O | 3.03
6 | CSCC[C@@H]1NC(=O)[C@@H](NC(C)=O)C(C)(C)SSC[C@@H](C(N)=O)NC(=O)CNC(=O)[C@H](CCCNC(=N)N)NC(=O)[C@H](CC(C)C)NC(=O)[C@H](CCCNC(=N)N)NC(=O)[C@@H]2CCCCN2C1=O | 2.99
7 | CSCC[C@@H]1NC(=O)[C@@H](NC(C)=O)C(C)(C)SSC[C@@H](C(N)=O)NC(=O)CN(C)C(=O)[C@H](CCCNC(=N)N)NC(=O)[C@H](CC(C)C)NC(=O)[C@H](CCCNC(=N)N)NC(=O)[C@@H]2CSCN2C1=O | 2.9

System: Mus musculus
Assay: Biodistribution in iv dosed dorsal spinal cord of C57-B16 mouse after 10 mins by real time biphoton microscopic analysis
Format: ADME, organism-based
Conditions: in vivo
Method in brief: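 C57-Bl6 mice (>7 weeks) anesthetized with ketamine-xylazine (100 mg/kg, 10 mg/kg), T13 laminectomy; 200 μL Rhodamine Red-X-labelled peptide (167 μM in DMSO + PBS) given iv, sometimes with 70 kDa fluorescein dextran. Two-photon imaging (840 nm excitation) of superficial dorsal spinal cord (first 100 μm) from 10 min after injection; scrambled peptide and free dye as controls.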

Row | Drug uptake | Compound
8 | Active | CSCC[C@@H]1NC(=O)[C@H](NC(C)=O)CSSC[C@@H](C(N)=O)NC(=O)CNC(=O)[C@H](CCCNC(=N)N)NC(=O)[C@H](CC(C)C)NC(=O)[C@H](CCCNC(=N)N)NC(=O)[C@@H]2CCCN2C1=O

Biological target: Low-density lipoprotein receptor (Homo sapiens) (UniProt P01130)
Sequence (P01130 whole entry, the tested form may be a part): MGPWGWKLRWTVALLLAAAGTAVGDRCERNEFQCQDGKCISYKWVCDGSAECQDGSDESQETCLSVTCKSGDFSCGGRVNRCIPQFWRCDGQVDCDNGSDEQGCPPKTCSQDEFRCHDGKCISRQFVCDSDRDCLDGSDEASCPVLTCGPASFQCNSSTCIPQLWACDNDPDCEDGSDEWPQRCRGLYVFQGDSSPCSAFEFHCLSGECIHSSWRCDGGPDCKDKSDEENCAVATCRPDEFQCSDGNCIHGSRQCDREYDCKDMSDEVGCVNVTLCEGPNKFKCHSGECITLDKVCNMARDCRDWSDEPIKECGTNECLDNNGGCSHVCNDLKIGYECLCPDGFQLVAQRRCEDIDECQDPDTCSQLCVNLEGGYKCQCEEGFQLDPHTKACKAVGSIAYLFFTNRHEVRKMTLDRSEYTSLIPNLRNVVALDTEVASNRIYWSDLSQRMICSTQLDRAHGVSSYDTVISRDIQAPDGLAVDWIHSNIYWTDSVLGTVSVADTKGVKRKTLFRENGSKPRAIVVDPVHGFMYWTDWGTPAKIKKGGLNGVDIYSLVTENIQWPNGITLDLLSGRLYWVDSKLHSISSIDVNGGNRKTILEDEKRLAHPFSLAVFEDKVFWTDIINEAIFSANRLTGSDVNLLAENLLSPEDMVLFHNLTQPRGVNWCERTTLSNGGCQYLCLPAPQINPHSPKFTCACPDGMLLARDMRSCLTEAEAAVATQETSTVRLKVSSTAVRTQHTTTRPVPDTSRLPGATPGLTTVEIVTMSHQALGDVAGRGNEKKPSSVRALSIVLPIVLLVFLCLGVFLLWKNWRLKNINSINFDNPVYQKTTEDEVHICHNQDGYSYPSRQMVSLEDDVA
Assay: Displacement of S-tagged Ac-DSGL[CMPRLRGC]cDPR-NH2 from human DsRed2-fused LDLR expressed in CHO cells at 10 uM after 1 hr by FRET assay
Format: cell-based
Conditions: not given
Method in brief: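 CHO cells stably expressing hLDLR-DsRed2 (Ham-F12, 5% FBS, Geneticin) at 800 000 cells/well were incubated in triplicate with S-tagged reference peptide (10 μM) plus test peptide (10 μM) in Ham-F12/1% BSA, 1 h, 37 °C. Scrambled and untagged peptide controls were included; values are means of at least three points.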

Row | inhibition [%] | Compound
9 | 3 | CSCC[C@@H]1NC(=O)[C@@H](NC(=O)[C@H](CC(C)C)NC(=O)CNC(=O)[C@H](CO)NC(=O)[C@H](CC(=O)O)NC(C)=O)CSSC[C@@H](C(=O)N[C@@H](CC(=O)O)C(=O)N2CCC[C@H]2C(=O)N[C@@H](CCCNC(=N)N)C(N)=O)NC(=O)CNC(=O)[C@H](CCCNC(=N)N)NC(=O)[C@H](CC(C)C)NC(=O)[C@H](CCCNC(=N)N)NC(=O)[C@H](C)NC1=O (Ac-DSGLCMARLRGCDPR-NH2; disulfide 5-12)
10 | 58 | CSCC[C@@H]1NC(=O)[C@@H](NC(=O)[C@H](CC(C)C)NC(=O)[C@H](C)NC(=O)[C@H](CO)NC(=O)[C@H](CC(=O)O)NC(C)=O)CSSC[C@@H](C(=O)N[C@@H](CC(=O)O)C(=O)N2CCC[C@H]2C(=O)N[C@@H](CCCNC(=N)N)C(N)=O)NC(=O)CNC(=O)[C@H](CCCNC(=N)N)NC(=O)[C@H](CC(C)C)NC(=O)[C@H](CCCNC(=N)N)NC(=O)[C@@H]2CCCN2C1=O (Ac-DSALCMPRLRGCDPR-NH2; disulfide 5-12)
11 | 0 | Ac-DSGLAMPRLRGCDPR-NH2
12 | 55 | CSCC[C@@H]1NC(=O)[C@@H](NC(=O)[C@H](CC(C)C)NC(=O)CNC(=O)[C@H](CO)NC(=O)[C@H](CC(=O)O)NC(C)=O)CSSC[C@@H](C(=O)N[C@@H](CC(=O)O)C(=O)N2CCC[C@H]2C(=O)N[C@@H](C)C(N)=O)NC(=O)CNC(=O)[C@H](CCCNC(=N)N)NC(=O)[C@H](CC(C)C)NC(=O)[C@H](CCCNC(=N)N)NC(=O)[C@@H]2CCCN2C1=O (Ac-DSGLCMPRLRGCDPA-NH2; disulfide 5-12)
13 | 0 | CSCC[C@@H]1NC(=O)[C@@H](NC(=O)[C@H](CC(C)C)NC(=O)CNC(=O)[C@H](CO)NC(=O)[C@H](CC(=O)O)NC(C)=O)CSSC[C@@H](C(=O)N[C@@H](CC(=O)O)C(=O)N2CCC[C@H]2C(=O)N[C@@H](CCCNC(=N)N)C(N)=O)NC(=O)CNC(=O)[C@H](CCCNC(=N)N)NC(=O)[C@H](CC(C)C)NC(=O)[C@H](C)NC(=O)[C@@H]2CCCN2C1=O (Ac-DSGLCMPALRGCDPR-NH2; disulfide 5-12)
14 | 39 | CSCC[C@@H]1NC(=O)[C@@H](NC(C)=O)CSSC[C@@H](C(N)=O)NC(=O)CNC(=O)[C@H](CCCNC(=N)N)NC(=O)[C@@H]2CCCN2C1=O (Ac-CMPRGC-NH2; disulfide 1-6)
15 | 35 | CSCC[C@@H]1NC(=O)[C@@H](NC(=O)[C@H](CC(C)C)NC(=O)CNC(=O)[C@H](CO)NC(=O)[C@H](CC(=O)O)NC(C)=O)CSSC[C@@H](C(=O)N[C@@H](CC(=O)O)C(=O)N2CCC[C@H]2C(=O)N[C@@H](CCCNC(=N)N)C(N)=O)NC(=O)CNC(=O)[C@H](CCCNC(=N)N)NC(=O)[C@H](C)NC(=O)[C@H](CCCNC(=N)N)NC(=O)[C@@H]2CCCN2C1=O (Ac-DSGLCMPRARGCDPR-NH2; disulfide 5-12)
16 | 20 | CSCC[C@@H]1NC(=O)[C@@H](NC(=O)[C@H](CC(C)C)NC(=O)CNC(=O)[C@H](C)NC(=O)[C@H](CC(=O)O)NC(C)=O)CSSC[C@@H](C(=O)N[C@@H](CC(=O)O)C(=O)N2CCC[C@H]2C(=O)N[C@@H](CCCNC(=N)N)C(N)=O)NC(=O)CNC(=O)[C@H](CCCNC(=N)N)NC(=O)[C@H](CC(C)C)NC(=O)[C@H](CCCNC(=N)N)NC(=O)[C@@H]2CCCN2C1=O (Ac-DAGLCMPRLRGCDPR-NH2; disulfide 5-12)
17 | 55 | CSCC[C@@H]1NC(=O)[C@@H](NC(=O)[C@H](CC(C)C)NC(=O)CNC(=O)[C@H](CO)NC(=O)[C@H](CC(=O)O)NC(C)=O)CSSC[C@@H](C(=O)N[C@@H](CC(=O)O)C(=O)N2CCC[C@H]2C(=O)N[C@@H](CCCNC(=N)N)C(N)=O)NC(=O)CNC(=O)[C@H](CCCNC(=N)N)NC(=O)[C@H](CC(C)C)NC(=O)[C@H](CCCNC(=N)N)NC(=O)[C@@H]2CCCN2C1=O

Second part, the compound before the results:

Row | Compound | inhibition [%]
18 | CC(=O)N[C@@H](CC(=O)O)C(=O)N[C@@H](CO)C(=O)NCC(=O)N[C@@H](CC(C)C)C(=O)N[C@H]1CSSC[C@@H](C(=O)N[C@@H](CC(=O)O)C(=O)N2CCC[C@H]2C(=O)N[C@@H](CCCNC(=N)N)C(N)=O)NC(=O)CNC(=O)[C@H](CCCNC(=N)N)NC(=O)[C@H](CC(C)C)NC(=O)[C@H](CCCNC(=N)N)NC(=O)[C@@H]2CCCN2C(=O)[C@H](C)NC1=O (Ac-DSGLCAPRLRGCDPR-NH2; disulfide 5-12) | 0
19 | CSCC[C@@H]1NC(=O)[C@@H](NC(C)=O)CSC[C@@H](C(N)=O)NC(=O)[C@H](CCCNC(=N)N)NC(=O)[C@@H]2CCCN2C1=O | 0
20 | CSCC[C@@H]1NC(=O)[C@@H](NC(=O)[C@H](CC(C)C)NC(=O)CNC(=O)[C@H](CO)NC(=O)[C@H](CC(=O)O)NC(C)=O)CSSC[C@@H](C(=O)N[C@@H](C)C(=O)N2CCC[C@H]2C(=O)N[C@@H](CCCNC(=N)N)C(N)=O)NC(=O)CNC(=O)[C@H](CCCNC(=N)N)NC(=O)[C@H](CC(C)C)NC(=O)[C@H](CCCNC(=N)N)NC(=O)[C@@H]2CCCN2C1=O (Ac-DSGLCMPRLRGCAPR-NH2; disulfide 5-12) | 70
21 | Ac-DSGLSMPRLRGSDPR-NH2 | 0
22 | CSCC[C@@H]1NC(=O)[C@@H](NC(=O)[C@H](CC(C)C)NC(=O)CNC(=O)[C@H](CO)NC(=O)[C@H](CC(=O)O)NC(C)=O)CSSC[C@@H](C(=O)N[C@@H](CC(=O)O)C(=O)N2CCC[C@H]2C(=O)N[C@@H](CCCNC(=N)N)C(N)=O)NC(=O)CNC(=O)[C@H](C)NC(=O)[C@H](CC(C)C)NC(=O)[C@H](CCCNC(=N)N)NC(=O)[C@@H]2CCCN2C1=O (Ac-DSGLCMPRLAGCDPR-NH2; disulfide 5-12) | 2
23 | CSCC[C@@H]1NC(=O)[C@@H](NC(=O)[C@H](CC(C)C)NC(=O)CNC(=O)[C@H](CO)NC(=O)[C@H](CC(=O)O)NC(C)=O)CSSC[C@@H](C(=O)N[C@@H](CC(=O)O)C(=O)N[C@@H](C)C(=O)N[C@@H](CCCNC(=N)N)C(N)=O)NC(=O)CNC(=O)[C@H](CCCNC(=N)N)NC(=O)[C@H](CC(C)C)NC(=O)[C@H](CCCNC(=N)N)NC(=O)[C@@H]2CCCN2C1=O (Ac-DSGLCMPRLRGCDAR-NH2; disulfide 5-12) | 52
24 | CSCC[C@@H]1NC(=O)[C@@H](NC(=O)[C@H](C)NC(=O)CNC(=O)[C@H](CO)NC(=O)[C@H](CC(=O)O)NC(C)=O)CSSC[C@@H](C(=O)N[C@@H](CC(=O)O)C(=O)N2CCC[C@H]2C(=O)N[C@@H](CCCNC(=N)N)C(N)=O)NC(=O)CNC(=O)[C@H](CCCNC(=N)N)NC(=O)[C@H](CC(C)C)NC(=O)[C@H](CCCNC(=N)N)NC(=O)[C@@H]2CCCN2C1=O (Ac-DSGACMPRLRGCDPR-NH2; disulfide 5-12) | 64
